For 73 sequences, Tm and folding enthalpy results are on record in the array DNA melting data of Ke et al. (doi:10.1101/2024.01.08.574731).

Series [1] is described as follows: melting temperature; fluorescence melt of hairpins on a sequencing array, two-state fit, raised by 9.35 °C to match UV melts. To be noted: sodium 0.088 M. The gist of the method:
(§1)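 Melting temperature and folding enthalpy were derived from bootstrapped two-state fits. The fitted temperatures were raised by 9.35 °C to agree with UV melts, and four replicates were combined by inverse variance. The underlying data were Cy3 fluorescence images of library hairpins, with annealed Cy3 and quencher oligos, on a sequenced MiSeq flow cell in 50 mM Na-HEPES pH 8.0, 25 mM NaCl, taken in 2.5 °C steps up to 60 °C, normalised to pre-quench Cy3 and to control constructs.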

Series [2] is described as follows: folding enthalpy; higher = less favourable; fluorescence melt of hairpins on a sequencing array, two-state fit. To be noted: sodium 0.088 M. The gist of the method: as §1

Turning to GCCGTGACGAAAGTCGGC (((..(((....)))))), the Tm in series [1] came to 57.1 °C. The folding enthalpy in series [2] is -23.3 kcal/mol.
With GCCGTGCGAAAGCATAGC ((..(((....)))..)), in series [1], the Tm was 43.3 °C. Moreover, the folding enthalpy in series [2] is -13.6 kcal/mol.
Turning to GCCGTGCGAAAGCATTGC ((..(((....)))..)), the Tm in series [1] worked out at 43.2 °C. Moreover, the folding enthalpy in series [2] is -12.6 kcal/mol.
For GCCGTGCGAAAGCGGGGC (((..((....))..))), in series [1], the Tm stood at 67.3 °C. Also, the folding enthalpy in series [2] is -34.8 kcal/mol.
With GCCGTGGGAAACCATGGC (((.(((....))).))), in series [1], the Tm was 59.4 °C. Besides, the folding enthalpy in series [2] is -43.5 kcal/mol.
Regarding GCCGTGGGAAACTGCGGC ((((..(....)..)))), in series [1], the Tm came out at 53.9 °C. Besides, in series [2], the folding enthalpy was -28.5 kcal/mol.
The like results for GCCGTTGCGAAAGCAGGC (((..(((....)))))) were, in that order, 62.3 °C and -31.7 kcal/mol.
On to GCCGTTGGAAACAACGAC (.(((((....))))).), for which the Tm in series [1] stood at 46.2 °C. In series [2], the folding enthalpy was -16.9 kcal/mol.
The like results for GCCTAACCGAAAGGTGGC (((..(((....)))))) were, in that order, 53.2 °C and -23.2 kcal/mol.
On the same counts, the results for GCCTACCCGAAAGGGGGC (((..(((....)))))) are 52.4 °C and -17.3 kcal/mol.
For the sequence GCCTACCGAAAGGTCGGC (((.(((....))).))), in series [1], the Tm is 56.5 °C. The folding enthalpy in series [2] was -39.7 kcal/mol.
Take GCCTACGAAAGTACAGGC ((((((....)))..))): in series [1], the Tm was 47.7 °C. Moreover, the folding enthalpy in series [2] was -30.7 kcal/mol.
In the case of GCCTACGAAAGTACCGGC ((((((....)))..))), the Tm in series [1] was 36.9 °C. Also, the folding enthalpy in series [2] is -25.6 kcal/mol.
Turning to GCCTACGAAAGTACGGGC ((((((....)))..))), in series [1], the Tm stood at 46.3 °C. In series [2], the folding enthalpy was -27.2 kcal/mol.
GCCTACGAAAGTACTGGC ((((((....)))..))): the Tm in series [1] is 40.2 °C. In addition, in series [2], the folding enthalpy is -24.4 kcal/mol.
In the case of GCCTACGAAAGTATAGGC ((((((....)))..))), in series [1], the Tm was found to be 49.3 °C. In addition, the folding enthalpy in series [2] is -25.5 kcal/mol.
For GCCTACGGAAACGTAGAC (.(((((....))))).), the Tm in series [1] was determined as 41.8 °C. Also, the folding enthalpy in series [2] was -18.1 kcal/mol.
The like results for GCCTAGCGAAAGCAAGGC ((((.((....)).)))) were, in that order, 67.2 °C and -29.3 kcal/mol.
On the same counts, the results for GCCTAGCGAAAGCGCGGC (((..((....))..))) are 61.9 °C and -18.5 kcal/mol.
With GCCTAGCGAAAGCTATGC ((.((((....)))).)), the Tm in series [1] is 46.2 °C. In series [2], the folding enthalpy was -23.6 kcal/mol.
With GCCTAGGGAAACTTGGGC (((.(.(....).).))), the Tm in series [1] was found to be 36.7 °C. Moreover, the folding enthalpy in series [2] was -28.3 kcal/mol.
On the same counts, the results for GCCTAGTCGAAAGACGGC (((..(((....)))))) are 51.6 °C and -21 kcal/mol.
For GCCTATCCGAAAGGAGGC (((..(((....)))))), the Tm in series [1] was 47.3 °C. For the same sequence, the folding enthalpy in series [2] was -20.7 kcal/mol.
On the same counts, the results for GCCTCAACGAAAGTTGGC (((..(((....)))))) are 42.9 °C and -12.4 kcal/mol.
On the same counts, the results for GCCTCACGAAAGTGCGGC (((.(((....))).))) are 57.7 °C and -43.1 kcal/mol.
For GCCTCACGAAAGTGGGC (((.(((....)))))), the Tm in series [1] worked out at 58.6 °C. Further, the folding enthalpy in series [2] was -33.4 kcal/mol.
In the case of GCCTCAGGAAACTAAGGC ((((.((....)).)))), in series [1], the Tm is 37.6 °C. In series [2], the folding enthalpy is -27.7 kcal/mol.
On to GCCTCCACGAAAGTGGGC (((..(((....)))))), for which, in series [1], the Tm turned out to be 46.9 °C. The folding enthalpy in series [2] was -7.76 kcal/mol.
For the sequence GCCTCCCGAAAGGGGGC (((.(((....)))))), the Tm in series [1] was determined as 67.7 °C. Moreover, the folding enthalpy in series [2] is -27.1 kcal/mol.
For GCCTCCGAAAGGAACGGC ((((((....)))..))), the Tm in series [1] turned out to be 46.9 °C. Also, the folding enthalpy in series [2] is -25.3 kcal/mol.
The like results for GCCTCCGAAAGGAAGGGC ((((((....)))..))) were, in that order, 50.2 °C and -22.3 kcal/mol.
GCCTCCGAAAGGACAGGC ((((((....)))..))): the Tm in series [1] worked out at 49.8 °C. The folding enthalpy in series [2] was -36.5 kcal/mol.
The like results for GCCTCCGAAAGGACGGGC ((((((....)))..))) were, in that order, 48.6 °C and -24.5 kcal/mol.
Regarding GCCTCCGAAAGGACTGGC ((((((....)))..))), the Tm in series [1] was determined as 44.4 °C. In addition, the folding enthalpy in series [2] is -27.8 kcal/mol.
On the same counts, the results for GCCTCCGAAAGGATCGGC ((((((....)))..))) are 45.3 °C and -24.2 kcal/mol.
As to GCCTCCGGAAACGAAGGC ((((.((....)).)))), the Tm in series [1] was 48.8 °C. In series [2], the folding enthalpy was -28.3 kcal/mol.
The like results for GCCTCCGGAAACGGAAGC ((.((((....)))).)) were, in that order, 45.9 °C and -22.7 kcal/mol.
On the same counts, the results for GCCTCGCGAAAGCAACGC ((.(.((....)).).)) are 23.4 °C and -5.96 kcal/mol.
Regarding GCCTCGCGAAAGCAGGGC (((..((....))..))), the Tm in series [1] was 60.8 °C. Also, in series [2], the folding enthalpy was -20.6 kcal/mol.
The like results for GCCTCGCGAAAGCCCGGC (((..((....))..))) were, in that order, 42.8 °C and -17.8 kcal/mol.
As for GCCTCGCGAAAGCGCAGC ((..(((....)))..)), in series [1], the Tm came out at 39.8 °C. For the same sequence, the folding enthalpy in series [2] is -9.54 kcal/mol.
For GCCTCGCGAAAGCGGCGC ((..(((....)))..)), in series [1], the Tm came out at 58.5 °C. In addition, the folding enthalpy in series [2] was -16.4 kcal/mol.
Consider GCCTCGCGAAAGCGGTGC ((..(((....)))..)), for which the Tm in series [1] was determined as 43.7 °C. Further, the folding enthalpy in series [2] was -14.1 kcal/mol.
As for GCCTCGGGAAACTGGGGC (((.(.(....).).))), the Tm in series [1] amounted to 47.4 °C. The folding enthalpy in series [2] was -37.5 kcal/mol.
The like results for GCCTCTACGAAAGTAGGC (((..(((....)))))) were, in that order, 47.9 °C and -12.2 kcal/mol.
On to GCCTCTGAAAAGAGGC ((((((....)))))), for which, in series [1], the Tm was determined as 68.9 °C. Moreover, the folding enthalpy in series [2] is -37.8 kcal/mol.
On the same counts, the results for GCCTCTGGAAACAGGGGC (((.(((....))).))) are 57.4 °C and -45.3 kcal/mol.
On the same counts, the results for GCCTGAGGAAACTTGGGC (((..((....))..))) are 42.3 °C and -29 kcal/mol.
In the case of GCCTGCGAAAGCAAAGGC ((((((....)))..))), the Tm in series [1] came out at 59.3 °C. The folding enthalpy in series [2] is -26.9 kcal/mol.
On the same counts, the results for GCCTGCGAAAGCAACGGC ((((((....)))..))) are 52.8 °C and -23.6 kcal/mol.
The like results for GCCTGCGAAAGCAATGGC ((((((....)))..))) were, in that order, 56 °C and -23.8 kcal/mol.
On the same counts, the results for GCCTGCGAAAGCATAGGC ((((((....)))..))) are 56 °C and -31.4 kcal/mol.
On to GCCTGGCGAAAGCAAAGC ((.(.((....)).).)), for which the Tm in series [1] was found to be 31.6 °C. In series [2], the folding enthalpy is -9.2 kcal/mol.
With GCCTGGCGAAAGCACGGC (((..((....))..))), the Tm in series [1] turned out to be 59.1 °C. For the same sequence, in series [2], the folding enthalpy was -24.3 kcal/mol.
On the same counts, the results for GCCTGGCGAAAGCATGGC (((..((....))..))) are 60.4 °C and -23.7 kcal/mol.
For the sequence GCCTGGCGAAAGCCATGC ((.((((....)))).)), the Tm in series [1] turned out to be 56.7 °C. In series [2], the folding enthalpy was -17.2 kcal/mol.
Consider GCCTGGCGAAAGCCGAGC ((..(((....)))..)), for which the Tm in series [1] came to 49.5 °C. For the same sequence, the folding enthalpy in series [2] was -13.5 kcal/mol.
GCCTGGCGAAAGCCGGC (((.(((....)))))): the Tm in series [1] is 68.1 °C. For the same sequence, the folding enthalpy in series [2] was -16.5 kcal/mol.
On the same counts, the results for GCCTGGCGAAAGCCGTGC ((..(((....)))..)) are 48.8 °C and -12.9 kcal/mol.
Take GCCTGGCGAAAGCCTTGC ((..(((....)))..)): in series [1], the Tm was 42.1 °C. The folding enthalpy in series [2] was -13 kcal/mol.
The like results for GCCTGGCGAAAGCGGGGC (((..((....))..))) were, in that order, 64 °C and -27 kcal/mol.
As to GCCTGGCGAAAGCTCGGC (((..((....))..))), the Tm in series [1] came out at 55.9 °C. In addition, the folding enthalpy in series [2] is -18.8 kcal/mol.
On the same counts, the results for GCCTGGCGAAAGCTGGGC (((..((....))..))) are 64.4 °C and -28.2 kcal/mol.
For GCCTGGGGAAACCCAAGC ((.((((....)))).)), the Tm in series [1] was found to be 42.7 °C. Also, the folding enthalpy in series [2] was -21.5 kcal/mol.
On the same counts, the results for GCCTGGGGAAACCCAGAC (.(((((....))))).) are 44.5 °C and -14.1 kcal/mol.
On the same counts, the results for GCCTGGGGAAACCCGGGC (((.(((....))).))) are 64.6 °C and -39.2 kcal/mol.
For GCCTGTGGAAACATGGGC (((..((....))..))), in series [1], the Tm was determined as 47.4 °C. Further, the folding enthalpy in series [2] was -29.4 kcal/mol.
The like results for GCCTTAGGAAACTGAGGC ((((.((....)).)))) were, in that order, 49 °C and -41.7 kcal/mol.
The like results for GCCTTCGAAAGAAAAGGC ((((((....)))..))) were, in that order, 45.7 °C and -27.7 kcal/mol.
Take GCCTTCGAAAGAAGGGC ((((((....))).))): the Tm in series [1] was 63.1 °C. Also, in series [2], the folding enthalpy is -15 kcal/mol.
On to GCCTTCGAAAGAAGTGGC ((((((....)))..))), for which, in series [1], the Tm came to 44.5 °C. Also, in series [2], the folding enthalpy was -22 kcal/mol.
On to GCCTTCGAAAGAATCGGC ((((((....)))..))), for which the Tm in series [1] worked out at 34.8 °C. Besides, the folding enthalpy in series [2] is -23.4 kcal/mol.
The like results for GCCTTCGAAAGAATGGC ((((((....))).))) were, in that order, 49 °C and -27.2 kcal/mol.
